From ChEMBL document CHEMBL1156831, “Discovery of matrix metalloproteases selective and activated peptide-doxorubicin prodrugs as anti-tumor agents” (Bioorg Med Chem Lett, 2010)
Values after ≈ are worked out from the molar mass of the structure shown. Numbered stars: 1 amine (or outer) side, 2 acyl side, 3 side chain; on linkers, the order of the positions; unused ones are H or OH. Square brackets hold non-standard residues; d marks the D form. Peptide text beside a SMILES is read from it. * marks the point of attachment. ξ: configuration not given here. Doxorubicin(3'-N) = COc1cccc2c1C(=O)c1c(O)c3c(c(O)c1C2=O)C[C@@](O)(C(=O)CO)C[C@@H]3O[C@H]1C[C@H](N*)[C@H](O)[C@H](C)O1; X4 = O=C(c1cc(S(=O)(=O)O)cc(S(=O)(=O)O)c1)*; X6 = CN1CCN(CCCC(N[*:1])C(=O)[*:2])CC1; hTyr = N[C@@H](CCc1ccc(O)cc1)C(=O)O; X2 = O=C(C(CCc1ccncc1)N[*:1])[*:2]; hPhe = N[C@@H](CCc1ccccc1)C(=O)O; Cit = NC(=O)NCCC[C@H](N)C(=O)O; Suc = O=C(CCC(=O)[*:2])[*:1]; X5 = O=C(CS(=O)(=O)O)*; ξP = O=C(O)C1CCCN1; Bn = c1ccc(C*)cc1

Assays:
[1] = target: 72 kDa type IV collagenase (Homo sapiens) (UniProt P08253); experiment: Ratio Kcat to Ki for MMP2
[2] = target: Matrix metalloproteinase-9 (Homo sapiens) (UniProt P14780); experiment: Ratio Kcat to Ki for MMP9
[3] = target: Matrix metalloproteinase-14 (Homo sapiens) (UniProt P50281); experiment: Ratio Kcat to […] for MMP14
[4] = target: Neprilysin (Homo sapiens) (UniProt P08473); experiment: Ratio Kcat to […] for neprilysin
[5] = Compound remaining in mouse blood after 6 hrs; format: ADME, tissue-based; conditions: read-out: Stability
[6] = Ratio of drug level in tumor to heart in mouse bearing human HT1080 cells relative to doxorubicin; format: ADME; conditions: ht-1080
Procedure, shortened: (§1)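 Dox was measured in HT1080 xenograft tumor and in heart tissue 24 h after a single iv dose in mice. The tumor/heart Dox ratio was normalized to the ratio obtained with free Dox.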

[7] = Biodistribution in tumor in mouse bearing human HT1080 relative to doxorubicin; format: ADME, organism-based, Neoplasm; conditions: in vivo; procedure, shortened: as §1
[8] = Aqueous solubility at pH 7.4; format: physicochemical; conditions: aqueous medium
Bone marrow [9] = experiment: Bone marrow toxicity in mouse bone marrow assessed as reticulocyte count at 2 umol/kg qd for 10 days; format: tissue-based; conditions: in vivo, 240 h
Procedure, shortened: (§2)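 Mice were dosed once daily for 10 days (qdx10). Marrow toxicity was read out as the reticulocyte level, expressed as a percentage, and compared with vehicle-treated mice.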

Bone marrow [10] = experiment: Bone marrow toxicity in mouse bone marrow assessed as reticulocyte count at 4 umol/kg qd for 10 days; format: tissue-based; conditions: in vivo, 240 h; procedure, shortened: as §2
Bone marrow [11] = experiment: Bone marrow toxicity in mouse bone marrow assessed as reticulocyte count at 6 umol/kg qd for 10 days; format: tissue-based; conditions: in vivo, 240 h; procedure, shortened: as §2
Bone marrow [12] = experiment: Bone marrow toxicity in mouse bone marrow assessed as reticulocyte count at 14 umol/kg qd for 10 days; format: tissue-based; conditions: in vivo, 240 h; procedure, shortened: as §2

Chain of Neprilysin (Homo sapiens) (P08473 whole entry): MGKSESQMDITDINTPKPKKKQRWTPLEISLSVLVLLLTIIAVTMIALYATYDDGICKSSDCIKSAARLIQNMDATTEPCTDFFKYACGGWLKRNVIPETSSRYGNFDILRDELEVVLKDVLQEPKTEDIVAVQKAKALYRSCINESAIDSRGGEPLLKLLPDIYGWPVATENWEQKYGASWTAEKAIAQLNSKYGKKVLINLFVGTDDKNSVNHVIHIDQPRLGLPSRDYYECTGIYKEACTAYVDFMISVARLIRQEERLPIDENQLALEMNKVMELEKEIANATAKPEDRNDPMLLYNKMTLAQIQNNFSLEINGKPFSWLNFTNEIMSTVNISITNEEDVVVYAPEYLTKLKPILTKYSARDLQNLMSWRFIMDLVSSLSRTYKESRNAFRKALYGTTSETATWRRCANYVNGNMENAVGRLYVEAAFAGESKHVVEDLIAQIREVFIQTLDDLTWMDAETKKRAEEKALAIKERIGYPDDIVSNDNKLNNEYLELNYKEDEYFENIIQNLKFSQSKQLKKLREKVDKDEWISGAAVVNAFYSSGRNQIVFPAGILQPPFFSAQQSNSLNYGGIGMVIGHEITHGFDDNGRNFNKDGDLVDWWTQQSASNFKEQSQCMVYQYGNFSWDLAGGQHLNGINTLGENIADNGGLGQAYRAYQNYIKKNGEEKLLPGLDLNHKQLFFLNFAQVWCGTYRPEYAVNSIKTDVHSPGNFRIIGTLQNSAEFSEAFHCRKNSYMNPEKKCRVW
Chain of Matrix metalloproteinase-9 (Homo sapiens) (P14780 whole entry): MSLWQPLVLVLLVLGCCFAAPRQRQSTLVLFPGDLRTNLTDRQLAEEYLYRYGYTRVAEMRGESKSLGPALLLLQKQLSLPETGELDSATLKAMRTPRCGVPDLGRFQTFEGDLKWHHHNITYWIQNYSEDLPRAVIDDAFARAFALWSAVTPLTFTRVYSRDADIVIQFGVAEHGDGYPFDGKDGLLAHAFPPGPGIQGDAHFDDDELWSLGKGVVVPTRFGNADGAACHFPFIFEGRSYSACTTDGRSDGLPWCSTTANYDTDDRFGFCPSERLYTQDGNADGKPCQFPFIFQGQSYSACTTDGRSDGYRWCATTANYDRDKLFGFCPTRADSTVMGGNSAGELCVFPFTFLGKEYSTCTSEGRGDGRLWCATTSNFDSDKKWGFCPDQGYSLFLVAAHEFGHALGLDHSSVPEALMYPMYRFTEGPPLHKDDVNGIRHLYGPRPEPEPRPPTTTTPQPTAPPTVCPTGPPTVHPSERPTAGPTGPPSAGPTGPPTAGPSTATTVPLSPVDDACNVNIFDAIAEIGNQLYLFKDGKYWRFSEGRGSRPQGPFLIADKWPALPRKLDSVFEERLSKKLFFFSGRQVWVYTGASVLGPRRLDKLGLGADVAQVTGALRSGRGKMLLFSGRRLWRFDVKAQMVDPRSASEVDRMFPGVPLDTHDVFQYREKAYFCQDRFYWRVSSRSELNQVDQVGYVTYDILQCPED
Chain of 72 kDa type IV collagenase (Homo sapiens) (P08253 110-660 limits assumed): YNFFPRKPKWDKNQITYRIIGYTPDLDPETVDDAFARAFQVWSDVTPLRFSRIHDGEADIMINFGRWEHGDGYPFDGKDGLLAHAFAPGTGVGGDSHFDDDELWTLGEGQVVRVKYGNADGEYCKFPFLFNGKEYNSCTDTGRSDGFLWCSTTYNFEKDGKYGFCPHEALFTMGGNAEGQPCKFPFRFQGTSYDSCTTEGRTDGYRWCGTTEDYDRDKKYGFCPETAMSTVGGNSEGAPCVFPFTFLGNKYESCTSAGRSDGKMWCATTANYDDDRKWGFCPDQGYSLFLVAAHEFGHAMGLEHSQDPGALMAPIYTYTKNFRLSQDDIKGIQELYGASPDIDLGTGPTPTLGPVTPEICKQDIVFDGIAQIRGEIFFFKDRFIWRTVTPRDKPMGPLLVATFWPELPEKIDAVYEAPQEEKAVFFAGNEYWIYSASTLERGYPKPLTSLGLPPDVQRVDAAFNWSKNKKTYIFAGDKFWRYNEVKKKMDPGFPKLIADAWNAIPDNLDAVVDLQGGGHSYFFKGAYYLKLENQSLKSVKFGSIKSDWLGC

SMILES | Ratio [1] | Ratio [2] | Ratio [3] | Ratio [4] | remaining at 6 h [5] [%] | Ratio [6] | Drug uptake [7] [pmol/g] | solubility [8] [µg/mL] | Activity (Bone marrow [9]) [%] | Activity (Bone marrow [10]) [%] | Activity (Bone marrow [11]) [%] | Activity (Bone marrow [12]) [%]
COc1cccc2c1C(=O)c1c(O)c3c(c(O)c1C2=O)C[C@@](O)(C(=O)CO)C[C@@H]3O[C@H]1C[C@H](NC(=O)[C@H](CC(C)C)NC(=O)[C@H](CC(C)C)NC(=O)CNC(=O)[C@H](CC(C)C)NC(=O)[C@@H]2CCCN2C(C)=O)[C@H](O)[C@H](C)O1 (Ac-PLGLL-{Doxorubicin(3'-N)}) | 18 | > 120 | 4 | 22 | – | – | – | – | – | – | – | –
COc1cccc2c1C(=O)c1c(O)c3c(c(O)c1C2=O)C[C@@](O)(C(=O)CO)C[C@@H]3O[C@H]1C[C@H](NC(=O)[C@H](CC(C)C)NC(=O)[C@H](Cc2ccc(O)cc2)NC(=O)[C@H](CC(C)C)NC(=O)CNC(=O)[C@H](CC(C)C)NC(=O)[C@@H]2CCCN2C(C)=O)[C@H](O)[C@H](C)O1 (Ac-PLGLYL-{Doxorubicin(3'-N)}) | 88 | 390 | > 120 | 22 | – | – | – | – | – | – | – | –
COc1cccc2c1C(=O)c1c(O)c3c(c(O)c1C2=O)C[C@@](O)(C(=O)CO)C[C@@H]3O[C@H]1C[C@H](NC(=O)[C@H](CC(C)C)NC(=O)[C@H](Cc2ccc(O)cc2)NC(=O)[C@@H](NC(=O)CNC(=O)[C@H](CO)NC(=O)[C@@H]2CCCN2C(=O)c2cc(S(=O)(=O)O)cc(S(=O)(=O)O)c2)[C@@H](C)OCc2ccccc2)[C@H](O)[C@H](C)O1 (X4-PSGT(Bn)YL-{Doxorubicin(3'-N)}) | 114 | > 120 | > 120 | < 1 | 100 | 13 | 600 | – | – | – | – | –
COc1cccc2c1C(=O)c1c(O)c3c(c(O)c1C2=O)C[C@@](O)(C(=O)CO)C[C@@H]3O[C@H]1C[C@H](NC(=O)[C@H](CC(C)C)NC(=O)[C@H](Cc2ccc(O)cc2)NC(=O)[C@H](COCc2ccccc2)NC(=O)CNC(=O)[C@H](CC(C)C)NC(=O)C2CCCN2C(=O)CCC(=O)O)[C@H](O)[C@H](C)O1 (stereo partly drawn) (Suc-[ξP]LGS(Bn)YL-{Doxorubicin(3'-N)}) | 20 | 52 | 89 | < 1 | 100 | – | – | 1400 (≈ 1030 µM) | – | – | – | –
COc1cccc2c1C(=O)c1c(O)c3c(c(O)c1C2=O)C[C@@](O)(C(=O)CO)C[C@@H]3O[C@H]1C[C@H](NC(=O)[C@H](CC(C)C)NC(=O)CNC(=O)[C@H](CC(C)C)NC(=O)[C@@H]2CCCN2C(C)=O)[C@H](O)[C@H](C)O1 (Ac-PLGL-{Doxorubicin(3'-N)}) | < 1 | < 1 | – | – | – | – | – | – | – | – | – | –
COc1cccc2c1C(=O)c1c(O)c3c(c(O)c1C2=O)C[C@@](O)(C(=O)CO)C[C@@H]3O[C@H]1C[C@H](NC(=O)[C@H](CC(C)C)NC(=O)[C@H](Cc2ccc(O)cc2)NC(=O)[C@H](COCc2ccccc2)NC(=O)CNC(=O)[C@H](CC(C)C)NC(=O)[C@@H]2CCCN2C(C)=O)[C@H](O)[C@H](C)O1 (Ac-PLGS(Bn)YL-{Doxorubicin(3'-N)}) | 7 | 34 | 25 | < 1 | – | – | – | – | – | – | – | –
COc1cccc2c1C(=O)c1c(O)c3c(c(O)c1C2=O)C[C@@](O)(C(=O)CO)C[C@@H]3O[C@H]1C[C@H](N)[C@H](O)[C@H](C)O1 [DOXORUBICIN] | – | – | – | – | – | 1 | 1600 | – | 0.4 | 0.1 | 0.3 | 0.2
COC[C@H](NC(=O)CNC(=O)[C@H](CC(C)C)NC(=O)[C@@H]1CCCN1C(C)=O)C(=O)N[C@@H](Cc1ccc(O)cc1)C(=O)N[C@@H](CC(C)C)C(=O)N[C@H]1C[C@H](O[C@H]2C[C@](O)(C(=O)CO)Cc3c(O)c4c(c(O)c32)C(=O)c2c(OC)cccc2C4=O)O[C@@H](C)[C@H]1O (Ac-PLGS(Me)YL-{Doxorubicin(3'-N)}) | 24 | 79 | 69 | 2.1 | 31 | – | – | 40 (≈ 32.5 µM) | – | – | – | –
COc1cccc2c1C(=O)c1c(O)c3c(c(O)c1C2=O)C[C@@](O)(C(=O)CO)C[C@@H]3O[C@H]1C[C@H](NC(=O)[C@H](CC(C)C)NC(=O)C(CCCN2CCN(C)CC2)NC(=O)[C@H](CCc2ccccc2)NC(=O)CNC(=O)[C@H](CC(C)C)NC(=O)[C@@H]2CCCN2C(C)=O)[C@H](O)[C@H](C)O1 (stereo partly drawn) (Ac-PLG[hPhe][X6]L-{Doxorubicin(3'-N)}) | 55 | 73 | > 120 | < 1 | 100 | – | – | 130 (≈ 98.1 µM) | – | – | – | –
COc1cccc2c1C(=O)c1c(O)c3c(c(O)c1C2=O)C[C@@](O)(C(=O)CO)C[C@@H]3O[C@H]1C[C@H](NC(=O)[C@H](CC(C)C)NC(=O)[C@H](C)NC(=O)[C@H](CCc2ccccc2)NC(=O)CNC(=O)[C@H](CC(C)C)NC(=O)[C@@H]2CCCN2C(C)=O)[C@H](O)[C@H](C)O1 (Ac-PLG[hPhe]AL-{Doxorubicin(3'-N)}) | 11 | < 1 | 19 | 1 | – | – | – | – | – | – | – | –
COc1cccc2c1C(=O)c1c(O)c3c(c(O)c1C2=O)C[C@@](O)(C(=O)CO)C[C@@H]3O[C@H]1C[C@H](NC(=O)[C@H](CC(C)C)NC(=O)[C@H](Cc2ccc(O)cc2)NC(=O)[C@H](COCc2ccccc2)NC(=O)CNC(=O)[C@H](CC(C)C)NC(=O)[C@@H]2CCCN2C(=O)CS(=O)(=O)O)[C@H](O)[C@H](C)O1 (X5-PLGS(Bn)YL-{Doxorubicin(3'-N)}) | 37 | 25 | 111 | < 1 | 90 | 16 | 1500 | > 2400 | – | – | – | –
COc1cccc2c1C(=O)c1c(O)c3c(c(O)c1C2=O)C[C@@](O)(C(=O)CO)C[C@@H]3O[C@H]1C[C@H](NC(=O)[C@H](CC(C)C)NC(=O)[C@H](Cc2ccc(O)cc2)NC(=O)[C@H](CSCc2ccccc2)NC(=O)CNC(=O)[C@H](CC(C)C)NC(=O)[C@@H]2CCCN2C(=O)[C@H](CCC(=O)O)NC(C)=O)[C@H](O)[C@H](C)O1 (Ac-EPLGC(Bn)YL-{Doxorubicin(3'-N)}) | 40 | 107 | 97 | < 1 | 90 | – | – | > 2200 | – | – | – | –
COc1cccc2c1C(=O)c1c(O)c3c(c(O)c1C2=O)C[C@@](O)(C(=O)CO)C[C@@H]3O[C@H]1C[C@H](NC(=O)[C@H](CC(C)C)NC(=O)[C@H](Cc2ccc(O)cc2)NC(=O)[C@H](COCc2ccccc2)NC(=O)CNC(=O)[C@H](CCCNC(N)=O)NC(=O)[C@@H]2CCCN2C(=O)CS(=O)(=O)O)[C@H](O)[C@H](C)O1 (X5-P[Cit]GS(Bn)YL-{Doxorubicin(3'-N)}) | 25 | 38 | 56 | < 1 | 29 | – | – | > 2300 | – | – | – | –
COc1cccc2c1C(=O)c1c(O)c3c(c(O)c1C2=O)C[C@@](O)(C(=O)CO)C[C@@H]3O[C@H]1C[C@H](NC(=O)[C@H](CC(C)C)NC(=O)[C@H](Cc2ccc(O)cc2)NC(=O)[C@H](CC(C)C)NC(=O)CNC(=O)[C@H](CC(C)C)NC(C)=O)[C@H](O)[C@H](C)O1 (Ac-LGLYL-{Doxorubicin(3'-N)}) | 6 | 1 | 24 | 8 | – | – | – | – | – | – | – | –
COc1cccc2c1C(=O)c1c(O)c3c(c(O)c1C2=O)C[C@@](O)(C(=O)CO)C[C@@H]3O[C@H]1C[C@H](NC(=O)[C@H](CC(C)C)NC(=O)[C@H](Cc2ccc(O)cc2)NC(=O)C(CCc2ccncc2)NC(=O)CNC(=O)[C@H](CC(C)C)NC(=O)[C@@H]2CCCN2C(C)=O)[C@H](O)[C@H](C)O1 (stereo partly drawn) (Ac-PLG[X2]YL-{Doxorubicin(3'-N)}) | 21 | 43 | 58 | < 1 | 59 | – | – | 380 (≈ 294 µM) | – | – | – | –
COc1cccc2c1C(=O)c1c(O)c3c(c(O)c1C2=O)C[C@@](O)(C(=O)CO)C[C@@H]3O[C@H]1C[C@H](NC(=O)[C@H](CC(C)C)NC(=O)[C@H](CC(C)C)NC(=O)CNC(=O)[C@H](CC(C)C)NC(C)=O)[C@H](O)[C@H](C)O1 (Ac-LGLL-{Doxorubicin(3'-N)}) | < 1 | < 1 | < 1 | 5 | – | – | – | – | – | – | – | –
COc1cccc2c1C(=O)c1c(O)c3c(c(O)c1C2=O)C[C@@](O)(C(=O)CO)C[C@@H]3O[C@H]1C[C@H](NC(=O)[C@H](CC(C)C)NC(=O)[C@H](C)NC(=O)[C@H](Cc2ccc(O)cc2)NC(=O)[C@H](CC(C)C)NC(=O)CNC(=O)[C@H](CC(C)C)NC(=O)[C@@H]2CCCN2C(C)=O)[C@H](O)[C@H](C)O1 (Ac-PLGLYAL-{Doxorubicin(3'-N)}) | > 120 | > 120 | > 120 | > 120 | – | – | – | – | – | – | – | –
COc1cccc2c1C(=O)c1c(O)c3c(c(O)c1C2=O)C[C@@](O)(C(=O)CO)C[C@@H]3O[C@H]1C[C@H](NC(=O)[C@H](CC(C)C)NC(=O)[C@H](CCc2ccc(O)cc2)NC(=O)[C@H](CCc2ccccc2)NC(=O)CNC(=O)[C@H](CC(C)C)NC(=O)[C@@H]2CCCN2C(C)=O)[C@H](O)[C@H](C)O1 (Ac-PLG[hPhe][hTyr]L-{Doxorubicin(3'-N)}) | 116 | > 120 | > 120 | < 1 | 13 | – | – | 1 (≈ 0.767 µM) | – | – | – | –
